Key:
Hepatitis C virus [1] = experiment: Ratio of EC50 for wild-type Hepatitis C virus isolate Con1 to EC50 for Hepatitis C virus genotype 1a H77 in human Huh7.5 cells by hRLuc reporter gene assay; format: functional, Hepacivirus hominis, Huh-7
How it was run: (§1)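 Stable Huh7.5 replicon cell lines, kept in medium with 250 μg/ml G418, seeded at 2e4/well and settled 30 min. Compounds were added in half-log serial dilutions with solvent (compound-free) controls for 3 days at 37°C, then hRLuc activity was read. Fold change is EC50 relative to wild-type Con-1.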

Hepatitis C virus [2] = experiment: Ratio of EC50 for wild-type Hepatitis C virus isolate Con1 to EC50 for Hepatitis C virus isolate Con1 transfected with NS5B polymerase of HCV genotype 5a in human Huh7.5 cells by hRLuc reporter gene assay; format: functional, Hepacivirus hominis, Huh-7; how it was run: as §1
Hepatitis C virus [3] = experiment: Antiviral activity against Hepatitis C virus isolate Con1 transfected with NS5B polymerase of HCV genotype 5a infected in human Huh7.5 cells assessed as decrease in viral RNA replication after 3 days by hRLuc reporter gene assay; format: functional, organism-based, Hepacivirus hominis; conditions: Con1, Huh-7, 72 h; how it was run: as §1
Hepatitis C virus [4] = experiment: Antiviral activity against Hepatitis C virus genotype 2a JFH1 infected in human Huh7.5 cells assessed as decrease in viral RNA replication after 3 days by hRLuc reporter gene assay; format: functional, organism-based, Hepacivirus hominis; conditions: JFH-1, Huh-7, 72 h; how it was run: as §1
Hepatitis C virus [5] = experiment: Antiviral activity against Hepatitis C virus isolate Con1 transfected with NS5B polymerase of HCV genotype 2b in human Huh7.5 cells assessed as decrease in viral RNA replication after 3 days by hRLuc reporter gene assay; format: functional, organism-based, Hepacivirus hominis; conditions: Con1, Huh-7, 72 h; how it was run: as §1
Hepatitis C virus [6] = experiment: Ratio of EC50 for wild-type Hepatitis C virus isolate Con1 to EC50 for Hepatitis C virus isolate Con1 with NS5B polymerase I482L mutant in human Huh7.5 cells by hRLuc reporter gene assay; format: functional, Hepacivirus hominis, Huh-7
How it was run: (§2)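 Transient assay: Huh7.5 cells electroporated with 10 μg in vitro replicon transcript at 220 V, seeded at 6 × 10^4 cells/well, and given 4 h recovery. Half-log serial compound dilutions with solvent controls were then added for 3 days at 37°C, and hRLuc luciferase was read. EC50 was taken as 50% of compound-free signal by nonlinear regression, as mean ± SD of 2–3 independent experiments. Fold change is relative to wild-type Con-1.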

Hepatitis C virus [7] = experiment: Ratio of EC50 for wild-type Hepatitis C virus isolate Con1 to EC50 for Hepatitis C virus isolate Con1 with NS5B polymerase L419I mutant in human Huh7.5 cells by hRLuc reporter gene assay; format: functional, Hepacivirus hominis, Huh-7; how it was run: as §2
Hepatitis C virus [8] = experiment: Ratio of EC50 for wild-type Hepatitis C virus isolate Con1 to EC50 for Hepatitis C virus isolate Con1 transfected with NS5B polymerase of HCV genotype 4a in human Huh7.5 cells by hRLuc reporter gene assay; format: functional, Hepacivirus hominis, Huh-7; how it was run: as §1
Hepatitis C virus [9] = experiment: Antiviral activity against Hepatitis C virus isolate Con1 transfected with NS5B polymerase of HCV genotype 3a infected in human Huh7.5 cells assessed as decrease in viral RNA replication after 3 days by hRLuc reporter gene assay; format: functional, organism-based, Hepacivirus hominis; conditions: Con1, Huh-7, 72 h; how it was run: as §1
Hepatitis C virus [10] = experiment: Ratio of EC50 for wild-type Hepatitis C virus isolate Con1 to EC50 for Hepatitis C virus isolate Con1 with NS5B polymerase L419I and I482L mutant in human Huh7.5 cells by hRLuc reporter gene assay; format: functional, Hepacivirus hominis, Huh-7; how it was run: as §2
Hepatitis C virus [11] = experiment: Antiviral activity against Hepatitis C virus genotype 1a H77 infected in human Huh7.5 cells assessed as decrease in viral RNA replication after 3 days by hRLuc reporter gene assay; format: functional, organism-based, Hepacivirus hominis; conditions: genotype 1a H77, Huh-7, 72 h; how it was run: as §1
Hepatitis C virus [12] = experiment: Antiviral activity against Hepatitis C virus isolate Con1 transfected with NS5B polymerase of HCV genotype 4a infected in human Huh7.5 cells assessed as decrease in viral RNA replication after 3 days by hRLuc reporter gene assay; format: functional, organism-based, Hepacivirus hominis; conditions: Con1, Huh-7, 72 h; how it was run: as §1
Hepatitis C virus [13] = experiment: Ratio of EC50 for wild-type Hepatitis C virus isolate Con1 to EC50 for Hepatitis C virus genotype 2a JFH1 in human Huh7.5 cells by hRLuc reporter gene assay; format: functional, Hepacivirus hominis, Huh-7; how it was run: as §1
Hepatitis C virus [14] = experiment: Antiviral activity against Hepatitis C virus isolate Con1 infected in human Huh7.5 cells assessed as decrease in viral RNA replication after 3 days by hRLuc reporter gene assay; format: functional, organism-based, Hepacivirus hominis; conditions: Con1, Huh-7, 72 h; how it was run: as §1
Hepatitis C virus [15] = experiment: Ratio of EC50 for wild-type Hepatitis C virus isolate Con1 to EC50 for Hepatitis C virus isolate Con1 transfected with NS5B polymerase of HCV genotype 3a in human Huh7.5 cells by hRLuc reporter gene assay; format: functional, Hepacivirus hominis, Huh-7; how it was run: as §1
Hepatitis C virus [16] = experiment: Ratio of EC50 for wild-type Hepatitis C virus isolate Con1 to EC50 for Hepatitis C virus isolate Con1 transfected with NS5B polymerase of HCV genotype 2b in human Huh7.5 cells by hRLuc reporter gene assay; format: functional, Hepacivirus hominis, Huh-7; how it was run: as §1

SMILES	fold change (FC) (Hepatitis C virus [1])	fold change (FC) (Hepatitis C virus [2])	EC50 (Hepatitis C virus [3]) [nM]	EC50 (Hepatitis C virus [4]) [nM]	EC50 (Hepatitis C virus [5]) [nM]	fold change (FC) (Hepatitis C virus [6])	fold change (FC) (Hepatitis C virus [7])	fold change (FC) (Hepatitis C virus [8])	EC50 (Hepatitis C virus [9]) [nM]	fold change (FC) (Hepatitis C virus [10])	EC50 (Hepatitis C virus [11]) [nM]	EC50 (Hepatitis C virus [12]) [nM]	fold change (FC) (Hepatitis C virus [13])	EC50 (Hepatitis C virus [14]) [nM]	fold change (FC) (Hepatitis C virus [15])	fold change (FC) (Hepatitis C virus [16])
NC(=O)COc1ccc2c(c1)S(=O)(=O)N=C(c1c(O)c3ccccc3n(NC3CCC3)c1=O)N2	4	152	5000	> 32000	> 32000	0.5	0.2	758	> 32000	0.2	140	25000	>970	33	>970	>970
CNC(=O)c1c(-c2ccc(F)cc2)oc2cc(N(CCO)S(C)(=O)=O)c(C3CC3)cc12 [NESBUVIR]	1	0.1	3.2	130	55	1	2	2	51	3	38	69	3	42	1	1
O=C(O)c1ccc2c(c1)nc(-c1ccc(OCc3cc(C(=O)N4CCC(O)CC4)ccc3-c3ccc(Cl)cc3)cc1F)n2C1CCCCC1	1	0.2	160	6900	30000	3	4	2	210	8	490	1500	8	900	0.2	33
COc1ccc2c(O[C@@H]3C[C@H]4C(=O)N[C@@]5(C(=O)O)C[C@@H]5/C=C\CCCCC[C@H](NC(=O)OC(C)(C)C)C(=O)N4C3)cc(-c3ccccn3)nc2c1 [listing 1 of 2 here]	3	3	–	–	–	–	–	8	–	–	–	–	112	–	3	4
C[C@@]1(O)[C@H](O)[C@@H](CO)O[C@H]1n1ccc(N)nc1=O	1	0.5	–	–	–	1	1	2	–	2	–	–	1	–	0.2	0.4
CC(C)C#Cc1cc(N(C(=O)[C@H]2CC[C@H](C)CC2)C(C)C)c(C(=O)O)s1	1	8	200	6100	> 32000	201	326	88	> 32000	2238	20	2200	244	25	>1280	>1280
COc1ccc2c(O[C@@H]3C[C@H]4C(=O)N[C@@]5(C(=O)O)C[C@@H]5/C=C\CCCCC[C@H](NC(=O)OC(C)(C)C)C(=O)N4C3)cc(-c3ccccn3)nc2c1 [listing 2 of 2 here]	–	–	23	740	26	–	–	–	22	–	20	53	–	6.6	–	–

Reference: ChEMBL document CHEMBL1629557, “Development of intergenotypic chimeric replicons to determine the broad-spectrum antiviral activities of hepatitis C virus polymerase inhibitors” (Antimicrob Agents Chemother, 2008)
